In brackets after ≈: the same amount, converted by molar mass.
Assays:
Staphylococcus aureus = assay: Minimum inhibitory concentration against Staphylococcus aureus Tour evaluated in vitro; assay type: functional
How it was run: (§1)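 Twofold broth microdilution in Oxoid Iso-Sensitest broth, final inoculum ~10⁴ cfu/mL, overnight at 37 °C. MIC (μg/mL) was read as the lowest concentration with no visible growth. Coagulase-negative staphylococci were identified by API STAPH per Kloos and Schleifer.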

Streptococcus pyogenes [1] = assay: Minimum inhibitory concentration against Streptococcus pyogenes C 203 evaluated in vitro; assay type: functional
How it was run: (§2)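 Twofold broth microdilution in Difco Todd-Hewitt broth, final inoculum ~10⁴ cfu/mL, overnight at 37 °C. MIC (μg/mL) was read as the lowest concentration showing no visible growth.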

[2] = tested on: Staphylococcus epidermidis; assay: Minimum inhibitory concentration against Staphylococcus epidermis ATCC 12228 evaluated in vitro; assay type: functional; how it was run: as §1
Enterococcus faecalis = assay: Minimum inhibitory concentration against Streptococcus faecalis ATCC 7080 evaluated in vitro; assay type: functional; how it was run: as §1
Streptococcus pneumoniae = assay: Minimum inhibitory concentration against Streptococcus pneumoniae UC 41 evaluated in vitro; assay type: functional; how it was run: as §2
[3] = Association constant of compound was evaluated at pH 5; assay type: ADME
How it was run: (§3)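 UV difference spectroscopy: Ac₂-L-Lys-D-Ala-D-Ala was added to antibiotic at 30 μM (initial) in 10% MeOH/sodium phosphate buffer (pH 5 or pH 9). Double-beam spectrophotometer, 4-cm nonthermostated cells, 24 ± 2 °C. ΔA was monitored at 294 nm, and Ka was taken from the slope of a Scatchard plot.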

[4] = Association constant of compound was evaluated at pH 9; assay type: ADME; how it was run: as §3
Streptococcus pyogenes [5] = assay: Minimum inhibitory concentration administered subcutaneously against Streptococcus pyogenes C203 in mouse; conditions: sc
Staphylococcus simulans [6] = assay: Minimum inhibitory concentration against Staphylococcus simulans L1142 evaluated in vitro; assay type: functional; how it was run: as §1
Staphylococcus simulans [7] = assay: Minimum inhibitory concentration against Staphylococcus simulans L785 evaluated in vitro; assay type: functional; how it was run: as §1
Streptococcus pyogenes [8] = assay: Minimum inhibitory concentration against Streptococcus pyogenes C203 evaluated in vivo(mouse); assay type: functional
How it was run: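 Mice in groups of five were infected intraperitoneally with S. pyogenes C 203, with inoculum set so untreated animals die of septicemia within 48 h. A single subcutaneous treatment was given immediately after infection. ED₅₀ was calculated from the percentage surviving at each dose on day 7.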

[9] = tested on: Staphylococcus haemolyticus; assay: Minimum inhibitory concentration against Staphylococcus haemolyticus L1520 evaluated in vitro; assay type: functional; how it was run: as §1
[10] = tested on: Staphylococcus epidermidis; assay: Minimum inhibitory concentration against Staphylococcus epidermis L1378 evaluated in vitro; assay type: functional; how it was run: as §1
Staphylococcus hominis = assay: Minimum inhibitory concentration against Staphylococcus hominis L1070 evaluated in vitro; assay type: functional; how it was run: as §1
Staphylococcus warneri = assay: Minimum inhibitory concentration against Staphylococcus warneri L1375 evaluated in vitro; assay type: functional; how it was run: as §1
[11] = Staphylococcus aureus, read-out: MIC
[12] = Streptococcus pyogenes, read-out: MIC
[13] = Staphylococcus epidermidis, ATCC 12228, read-out: MIC
[14] = Streptococcus pneumoniae, read-out: MIC

Compound	MIC (Staphylococcus aureus; [11]) [µg/mL]	MIC (Streptococcus pyogenes [1]; [12]) [µg/mL]	MIC [2, 13] [µg/mL]	MIC (Enterococcus faecalis) [µg/mL]	MIC (Streptococcus pneumoniae; [14]) [µg/mL]	Ka [3] [M⁻¹]	Ka [4] [M⁻¹]	ED50 (Streptococcus pyogenes [5]) [mg/kg]	MIC (Staphylococcus simulans [6]) [µg/mL]	MIC (Staphylococcus simulans [7]) [µg/mL]	ED50 (Streptococcus pyogenes [8]) [mg/kg]	MIC [9] [µg/mL]	MIC [10] [µg/mL]	MIC (Staphylococcus hominis) [µg/mL]	MIC (Staphylococcus warneri) [µg/mL]	MIC (Staphylococcus aureus) [µg/mL]	MIC (Streptococcus pyogenes [1]) [µg/mL]	MIC [2] [µg/mL]	MIC (Streptococcus pneumoniae) [µg/mL]
CCCCC/C=C/CCC(=O)N[C@@H]1[C@H](Oc2c3cc4cc2Oc2ccc(cc2Cl)CC2NC(=O)[C@H](N)c5ccc(O)c(c5)Oc5cc(O)cc(c5)C(NC2=O)C(=O)NC4C(=O)NC2C(=O)/N=C(\Cc4ccc(c(Cl)c4)O3)C(=O)N[C@H](C(=O)O)c3cc(O)cc(O[C@H]4O[C@H](CO)[C@@H](O)[C@@H](O)[C@@H]4O)c3-c3cc2ccc3O)O[C@@H](CO)[C@@H](O)[C@@H]1O (some centres not stated)	0.5 (≈ 0.302 µM)	0.063 (≈ 0.038 µM)	0.25 (≈ 0.151 µM)	1 (≈ 0.604 µM)	0.063 (≈ 0.038 µM)	390000	60000	0.35											
CC(=O)N[C@@H]1[C@H](O[C@@H]2c3ccc(c(Cl)c3)Oc3cc4cc(c3O)Oc3ccc(cc3Cl)C[C@H]3NC(=O)[C@H](N)c5ccc(O)c(c5)Oc5cc(O)cc(c5)[C@H](NC3=O)C(=O)N[C@H]4C(=O)N[C@H]3C(=O)N[C@@H]2C(=O)N[C@H](C(=O)O)c2cc(O)cc(O)c2-c2cc3ccc2O)O[C@@H](CO)[C@@H](O)[C@@H]1O	0.5 (≈ 0.357 µM)	0.5 (≈ 0.357 µM)	0.125 (≈ 0.0892 µM)	1 (≈ 0.713 µM)	1 (≈ 0.713 µM)	2.6e+06	32000												
CC(=O)N[C@@H]1[C@H](O[C@@H]2c3ccc(c(Cl)c3)Oc3cc4cc(c3O)Oc3ccc(cc3Cl)C[C@H]3NC(=O)[C@H](N)c5ccc(O)c(c5)Oc5cc(O)cc(c5)[C@H](NC3=O)C(=O)N[C@H]4C(=O)N[C@H]3C(=O)N[C@@H]2C(=O)N[C@H](C(=O)O)c2cc(O)cc(O[C@H]4O[C@H](CO)[C@@H](O)[C@@H](O)[C@@H]4O)c2-c2cc3ccc2O)O[C@@H](CO)[C@@H](O)[C@@H]1O	0.25 (≈ 0.16 µM)	0.5 (≈ 0.32 µM)	0.25 (≈ 0.16 µM)	2 (≈ 1.28 µM)	0.5 (≈ 0.32 µM)	1200000	90000												
N[C@H]1C(=O)NC2Cc3ccc(c(Cl)c3)Oc3cc4cc(c3O)Oc3ccc(cc3Cl)C/C3=N\C(=O)C(NC(=O)C4NC(=O)C(NC2=O)c2cc(O)cc(c2)Oc2cc1ccc2O)c1ccc(O)c(c1)-c1c(O)cc(O)cc1[C@@H](C(=O)O)NC3=O (some centres not stated)	0.25 (≈ 0.212 µM)	1 (≈ 0.847 µM)	0.125 (≈ 0.106 µM)		1 (≈ 0.847 µM)	100000			0.125 (≈ 0.106 µM)	0.125 (≈ 0.106 µM)	5	0.5 (≈ 0.423 µM)	0.125 (≈ 0.106 µM)	0.125 (≈ 0.106 µM)	1 (≈ 0.847 µM)				
CCCCC/C=C/CCC(=O)N[C@@H]1[C@H](Oc2c3cc4cc2Oc2ccc(cc2Cl)[C@@H](O[C@@H]2O[C@@H](CO)[C@@H](O)[C@H](O)[C@@H]2NC(C)=O)[C@@H]2NC(=O)[C@H](NC(=O)[C@@H]4NC(=O)[C@H]4NC(=O)[C@@H](Cc5ccc(c(Cl)c5)O3)NC(=O)[C@H](N)c3ccc(O)c(c3)Oc3cc(O)cc4c3)c3ccc(O)c(c3)-c3c(O[C@H]4O[C@H](CO)[C@@H](O)[C@@H](O)[C@@H]4O)cc(O)cc3[C@@H](C(=O)O)NC2=O)O[C@@H](CO)[C@@H](O)[C@@H]1O	0.125 (≈ 0.0666 µM)	0.063 (≈ 0.0336 µM)	0.25 (≈ 0.133 µM)	0.125 (≈ 0.0666 µM)	0.063 (≈ 0.0336 µM)	1600000	2.1e+06	0.18	0.125 (≈ 0.0666 µM)	0.25 (≈ 0.133 µM)		4 (≈ 2.13 µM)	0.5 (≈ 0.266 µM)	0.25 (≈ 0.133 µM)	2 (≈ 1.07 µM)				
N[C@H]1C(=O)NC2Cc3ccc(c(Cl)c3)Oc3cc4cc(c3O)Oc3ccc(cc3Cl)C/C3=N\C(=O)C(NC(=O)C4NC(=O)C(NC2=O)c2cc(O)cc(c2)Oc2cc1ccc2O)c1ccc(O)c(c1)-c1c(O[C@H]2O[C@H](CO)[C@@H](O)[C@@H](O)[C@@H]2O)cc(O)cc1[C@@H](C(=O)O)NC3=O (some centres not stated)	0.25 (≈ 0.186 µM)	2 (≈ 1.49 µM)	0.5 (≈ 0.372 µM)	1 (≈ 0.745 µM)	2 (≈ 1.49 µM)	380000	61000	5.8											
N[C@H]1C(=O)NC2Cc3ccc(c(Cl)c3)Oc3cc4cc(c3O)Oc3ccc(cc3Cl)/C=C3\NC(=O)C(NC(=O)C4NC(=O)C(NC2=O)c2cc(O)cc(c2)Oc2cc1ccc2O)c1ccc(O)c(c1)-c1c(O)cc(O)cc1[C@@H](C(=O)O)NC3=O (stereo in doubt; 4)						< 100	< 100									1 (≈ 0.847 µM)	4 (≈ 3.39 µM)	0.125 (≈ 0.106 µM)	4 (≈ 3.39 µM)
N[C@H]1C(=O)NC2Cc3ccc(c(Cl)c3)Oc3cc4cc(c3O)Oc3ccc(cc3Cl)/C=C3\NC(=O)C(NC(=O)C4NC(=O)C(NC2=O)c2cc(O)cc(c2)Oc2cc1ccc2O)c1ccc(O)c(c1)-c1c(O)cc(O)cc1[C@@H](C(=O)O)NC3=O (stereo in doubt; 5)	2 (≈ 1.69 µM)	8 (≈ 6.77 µM)		16 (≈ 13.5 µM)	8 (≈ 6.77 µM)		< 100											0.5 (≈ 0.423 µM)	
N[C@H]1C(=O)N[C@@H]2Cc3ccc(c(Cl)c3)Oc3cc4cc(c3O)Oc3ccc(cc3Cl)[C@@H](O)[C@@H]3NC(=O)[C@H](NC(=O)[C@@H]4NC(=O)[C@@H](NC2=O)c2cc(O)cc(c2)Oc2cc1ccc2O)c1ccc(O)c(c1)-c1c(O)cc(O)cc1[C@@H](C(=O)O)NC3=O [TEICOPLANIN AGLYCON]	0.063 (≈ 0.0525 µM)	0.125 (≈ 0.104 µM)	0.016 (≈ 0.0133 µM)	0.125 (≈ 0.104 µM)	0.125 (≈ 0.104 µM)	2.5e+06	30000	0.95	0.063 (≈ 0.0525 µM)	0.063 (≈ 0.0525 µM)		0.125 (≈ 0.104 µM)	0.063 (≈ 0.0525 µM)	0.063 (≈ 0.0525 µM)	0.25 (≈ 0.209 µM)				
